These results are taken from PMC8245906 (Acta Pharmaceutica Sinica. B, 2021).

The nature of series [1]: Microsomal stability in human liver microsomes. It counts as in vitro ADME. Conditions: for microsomal CLint at 1 μmol/L: human, liver microsomes, pH 7.4. In outline: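 Human liver microsomes (0.5 mg/mL protein) in 0.1 mol/L potassium phosphate, pH 7.4, 37 °C, with 1 mmol/L NADPH and 1 mmol/L MgCl₂, or without NADPH. Test compound at 1 µmol/L final. For CYP3A inhibition, cobicistat was pre-incubated 5 min before the compound. Sampled at 0–60 min and quenched with acidified acetonitrile. LC/MS/MS gave t1/2 and CLint; at least duplicate.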

Series [2] is described as follows: Microsomal stability in CD-1 mice liver microsomes. It counts as in vitro ADME. Conditions: for microsomal CLint at 1 μmol/L: CD-1, mouse, liver microsomes, pH 7.4. In outline:
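Mouse liver microsomes (0.5 mg/mL protein, final) in 0.1 mol/L potassium phosphate, pH 7.4, 37 °C, with 1 mmol/L NADPH and 1 mmol/L MgCl₂. Started by adding test compound (1 µmol/L final). A no-NADPH control was run in parallel. Sampled at 0, 5, 15, 30 and 60 min and quenched in acidified acetonitrile. LC/MS/MS gave t1/2 and CLint. At least duplicate independent assays.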
For orientation: Microsomes from liver hold many membrane-bound enzymes, among them those of drug oxidation.

Series [3] in a line: Plasma stability in human plasma. It is filed as in vitro ADME. Conditions: 1 μmol/L, 80% plasma, 37 °C. The procedure, abridged:
(§1)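 Test compound (1 µmol/L final) incubated in duplicate in pooled plasma diluted to 80% in 0.1 mol/L potassium phosphate, pH 7.4, at 37 °C. Aliquots taken at 0, 1, 3, 6 and 24 h, quenched with acetonitrile containing 0.1% formic acid, and centrifuged. Supernatant analysed by LC/MS/MS to derive plasma t1/2.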

A short description of series [4]: Plasma stability in CD-1 mouse plasma. It is filed as in vitro ADME, CD-1 mice. The procedure, abridged:
as §1

A short description of series [5]: Pharmacokinetics and oral bioavailability of GS-441524 in CD-1 mice. It counts as in vivo.
A short description of series [6]: Tissue distribution of GS-441524 and GS-443902 in CD-1 mice after oral dosing. Conditions: 20 mg/kg oral dose. It is filed as in vivo.
The test system of series [7] is SARS-CoV-2. Conditions: Calu-3 2B4 cells, cited from earlier work.
Series [8] concerns SARS-CoV-2. Conditions: Vero E6 cells, cited from earlier work.
Series [9] deals with SARS-CoV-2. Conditions: read-out: EC50 against SARS-CoV-2; A549-hACE2 cells; cited from earlier work.
The test system of series [10] is major CYP enzymes including 1A1, 1A2, 2B6, 2C8, 2C9, 2C19, 2D6, 3A4, or 3A5. Conditions: cited from earlier work.
The conditions of series [11]: human, after iv infusion of RDV, phase I; cited from earlier work.
Another series deals with CYP 2C8, 2D6 and 3A4. Conditions: cited from earlier work.
For the next series, the system named is P-glycoprotein (P-gp). Conditions: cited from earlier work.
The mark [12] stands for this setting: male, CD-1, mouse, plasma, iv, 5 mg/kg.
The mark [13] stands for this setting: male, CD-1, mouse, plasma, po, 10 mg/kg.
Setting [14] is: read-out: EC50 against SARS-CoV-2.
The mark [15] stands for this setting: read-out: EC90 against SARS-CoV-2.

The structures appear in SMILES notation. Where two headings read alike, the source gives them in different places.

Turning to `N#C[C@@]1(c2ccc3c(N)ncnn23)O[C@H](CO)[C@@H](O)[C@H]1O` [GS-441524], the microsomal CLint at 1 μmol/L in series [1] was found to be 1.9 ± 0.1 µL/min/mg; in [2] it was 1.7 ± 0.4 µL/min/mg. Moreover, in series [1] (with NADPH, 60 min), the “Remaining percentage at 60 min in HLMs” value is given as “over 91%”. Moreover, the “Remaining percentage at 60 min in MLMs” value in [2] (with NADPH, 60 min) is “over 91%”. For the same molecule, the “Plasma stability t1/2 Human” value in series [3] is >24 h. The “Plasma stability t1/2 Mouse” value in series [4] (1 μmol/L, 80% CD-1 mouse plasma, 37 °C) is >24 h. Further, the MRT turned out to be 1.7 h in series [5] (setting [12]) and 4.2 h in series [5] (setting [13]). Besides, the figures for the Tmax in series [5] (setting [12]) and in series [5] (setting [13]) were 0.083 h and 1 h, respectively. In [5] (setting [12]), the Vd was determined as 4.2 L/kg. This molecule also had a clearance in series [5] (setting [12]) of 20 mL/min/kg. Besides, the half-life in series [5] (setting [12]) is 2.5 h; in series [5] (setting [13]), 2.9 h. Moreover, the exposure (AUC) in series [5] (male, CD-1, mouse, plasma, iv, 5 mg/kg, AUC0‒t, iv 5 mg/kg, CD-1 mice) turned out to be 14.8 µM·h; in series [5] (male, CD-1, mouse, plasma, iv, 5 mg/kg, AUC0‒∞, iv 5 mg/kg, CD-1 mice), 14.8 µM·h; in series [5] (male, CD-1, mouse, plasma, po, 10 mg/kg, AUC0‒t, po 10 mg/kg, CD-1 mice), 16.8 µM·h; in [5] (male, CD-1, mouse, plasma, po, 10 mg/kg, AUC0‒∞, po 10 mg/kg, CD-1 mice), 16.8 µM·h. The Cmax in series [5] (male, CD-1, mouse, plasma, iv, 5 mg/kg, Cmax, iv 5 mg/kg, CD-1 mice) was 11.6 µM; in [5] (po 10 mg/kg, CD-1 mice, plasma, 10 mg/kg), 3.28 µM. In addition, the “CL (clearance)” value in series [5] (po 10 mg/kg, CD-1 mice) worked out at 33.3 mL/min/kg. Further, in series [5] (po 10 mg/kg, CD-1 mice), the “V (volume of distribution)” value was 8.4 L/kg. Besides, the “Plasma level from 0.25 to 2 h” value in series [5] (po 10 mg/kg, CD-1 mice, 0.25 to 2 h) is > 2 µM. In addition, the “Concentration in lung within the first 4 h” value in series [6] (lung) is ≥ 2.2 µM. In addition, the “Concentration in plasma within the first 4 h” value in series [6] (plasma) is ≥ 2.2 µM. Also, the half-maximal effective concentration (EC50) is 620 nM in the series on SARS-CoV-2 [7] (setting [14]), 470 nM with SARS-CoV-2 [8] (setting [14]) and 870 nM with SARS-CoV-2 [9]. Further, the EC90 with SARS-CoV-2 [7] (setting [15]) is 1340 nM; in the series on SARS-CoV-2 [8] (setting [15]) it was 710 nM. For the same molecule, the “Substrate of major CYP enzymes” value in [10] is recorded as “not a substrate”.

`CCC(CC)COC(=O)[C@H](C)N[P@](=O)(OC[C@H]1O[C@@](C#N)(c2ccc3c(N)ncnn23)[C@H](O)[C@@H]1O)Oc1ccccc1` [RDV, Remdesivir]: the “Remaining percentage of intact RDV at 60 min with NADPH/Cobi” value in [1] (HLMs, with NADPH/Cobi, 60 min) is listed as 38.5%. In [1] (HLMs, without NADPH, 60 min), the “Remaining percentage of intact RDV at 60 min without NADPH” value is on record as 26.1%. In addition, the microsomal CLint at 1 μmol/L in [1] worked out at 1260 ± 68.6 µL/min/mg; in series [2] it was 1680 ± 130 µL/min/mg. The “Microsomal stability MLMs t1/2” value in series [2] (with cofactor NADPH, 1 μmol/L compound, 0.5 mg/mL microsomal protein) is 48 ± 6 s. Also, the half-life at 1 μmol/L in series [4] (CD-1, mouse, plasma (80% in buffer), pH 7.4) is < 1 min. For the same molecule, the “Stability in CD-1 mouse plasma (in words)” value in [4] (wild-type CD-1 mouse plasma) is given as “undetectable within seconds”. Besides, in [11], the “Plasma half-life (t1/2)” value is “about 1 h”. Also, the “Substrate for CYP 2C8, 2D6 and 3A4” value with CYP 2C8, 2D6 and 3A4 is “substrate”. Moreover, the “Substrate of P-glycoprotein (P-gp)” value in the series on P-glycoprotein (P-gp) is “substrate”.

What is called microsomal CLint is the capacity of the preparation to metabolise the compound, expressed as a volume cleared per time. Lower therefore signals greater metabolic stability. By MRT is commonly meant a mean duration of stay, worked out from the concentration-time curve. A word on the Tmax: it is the time from dosing to the highest level. The half-life is the time in which the quantity being followed falls by half. By AUC is commonly meant concentration integrated over time. A low value points to less exposure. As usually defined, the Cmax is the highest concentration seen after dosing. The EC50 is the concentration giving half of the maximal effect. As usually defined, the EC90 is the concentration needed for an effect of 90%.
